Experimental data reported in ChEMBL document CHEMBL1135880, “Synthesis and X-ray studies of chiral allosteric modifiers of hemoglobin” (J Med Chem, 2002).

What was measured:
[1] = target: T1, Hemoglobin HbA (Homo sapiens) (UniProt P69905+P68871); assay: Ability to right-shift the oxygen equilibrium curves (OECs) quantified by ability to increase in P50 at which Hb was 50% saturated with oxygen in the […] of the effector.; format: functional
[2] = target: T1, Hemoglobin HbA (Homo sapiens); assay: Ability to right-shift the oxygen equilibrium curves (OECs) quantified by ability to increase in P50 at which Hb was 50% saturated with oxygen in the presence of the effector at the concentration of 5 mM.; format: functional
Summary of the method: (§1)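 Human whole blood; DMSO stock 200 mM, final 5 mM effector, DMSO-only control. Duplicate samples equilibrated ~10 min at 37 °C in tonometers against gas mixtures of 2.95%, 5.85% and 8.75% O2 with 5.8% CO2, balance N2. pO2 and sO2 read on blood gas analyzer and co-oximeter. P50 and n50 from nonlinear regression; ΔP50 = P50 effector − P50 control.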

[3] = target: T1, Hemoglobin HbA (Homo sapiens); assay: Oxygen pressure in mmHg at which Hb is 50% saturated with oxygen at 50-60 uM heme concentration and in the presence of 0.5 mM effector.; format: functional
[4] = target: T1, Hemoglobin HbA (Homo sapiens); assay: The difference in the partial pressure of oxygen at 50% saturated Hb; format: functional; summary of the method: as §1
[5] = target: T1, Hemoglobin HbA (Homo sapiens); assay: Ability to right-shift the oxygen equilibrium curves (OECs) quantified by ability to increase in P50 in whole blood analyses.; format: functional, tissue-based; summary of the method: as §1
[6] = target: T1, Hemoglobin HbA (Homo sapiens); assay: Ratio of […] (P50 control value with no effector present 5.0 mmHg, in case of DMSO is 4.7 mmHg ); format: functional
[7] = target: T1, Hemoglobin HbA (Homo sapiens); assay: The Hill coefficient at 50% saturation (n50) between 40 and 60% oxygen saturation (n50 control value with no effector present, 2.7).; format: protein-complex assay
[8] = target: T1, Hemoglobin HbA (Homo sapiens); assay: The Hill coefficient at 50% saturation (n50) in the presence of effector.; format: protein-complex assay; summary of the method: as §1

T1 sequence (P68871 2-147 partner limits assumed): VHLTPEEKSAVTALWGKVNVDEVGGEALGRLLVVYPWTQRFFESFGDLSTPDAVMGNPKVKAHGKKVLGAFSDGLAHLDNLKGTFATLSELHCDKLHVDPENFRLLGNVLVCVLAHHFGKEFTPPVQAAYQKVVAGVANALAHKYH
T1 sequence (P69905 2-142 limits assumed): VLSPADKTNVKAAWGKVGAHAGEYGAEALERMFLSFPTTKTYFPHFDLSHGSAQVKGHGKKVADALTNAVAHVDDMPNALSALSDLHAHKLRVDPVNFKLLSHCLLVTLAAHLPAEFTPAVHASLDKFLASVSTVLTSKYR

Structure (SMILES) | P50e [1] | P50e [2] | P50e [3] | Delta P50 [4] | P50c [5] | P50e / P50c [6] | Hill coefficient (n50) [7] | n50e [8]
Cc1cc(C)cc(NC(=O)Cc2ccc(OC3(C(=O)N[C@@H](CO)C(=O)O)CCCC3)cc2)c1 | 38.7 mmHg | 44.7 mmHg | 17.1 mmHg | 15.5 | 26.2 mmHg | 3.4 | 2.6 | 2.3
Cc1cc(C)cc(NC(=O)Cc2ccc(OC3(C(=O)N[C@H](Cc4ccc(O)cc4)C(=O)O)CCCC3)cc2)c1 | 47 mmHg | 49 mmHg | 48.6 mmHg | 20.8 | 27.2 mmHg | 9.7 | 2.3 | 2
Cc1cc(C)cc(NC(=O)Cc2ccc(OC3(C(=O)N4CCC[C@H]4C(=O)O)CCCC3)cc2)c1 | 41.1 mmHg | 42.5 mmHg | 13.5 mmHg | 17 | 24.8 mmHg | 2.7 | 2.7 | 2.3
Cc1cc(C)cc(NC(=O)Cc2ccc(OC3(C(=O)N[C@H](Cc4ccccc4)C(=O)O)CCCC3)cc2)c1 | 48.1 mmHg | 49.8 mmHg | 8.2 mmHg | 20.3 | 28.7 mmHg | 1.7 | 2.6 | 1.9
Cc1cc(C)cc(NC(=O)Cc2ccc(OC3(C(=O)N[C@H](CSCc4ccccc4)C(=O)O)CCCC3)cc2)c1 | 30.6 mmHg | 33.3 mmHg | 43 mmHg | 7.2 | 24.8 mmHg | 8.6 | 2.1 | 2.3
CC[C@@H](C)[C@@H](NC(=O)C1(Oc2ccc(CC(=O)Nc3cc(C)cc(C)c3)cc2)CCCC1)C(=O)O | 38.9 mmHg | 40.6 mmHg | 12.3 mmHg | 13.2 | 26.5 mmHg | 2.5 | 2.6 | 2.3
Cc1cc(C)cc(NC(=O)Cc2ccc(OC3(C(=O)N[C@H](CCCCN)C(=O)O)CCCC3)cc2)c1 | 26.7 mmHg | 28.6 mmHg | 8.1 mmHg | -0.6 | 28.3 mmHg | 1.6 | 2.4 | 2.7
Cc1cc(C)cc(NC(=O)Cc2ccc(OC3(C(=O)N[C@H](CCCCNC(=O)OCc4ccccc4)C(=O)O)CCCC3)cc2)c1 | 27.6 mmHg | 28.2 mmHg | 22.4 mmHg | 0.4 | 27.5 mmHg | 4.5 | 2.5 | 2.5
Cc1cc(C)cc(NC(=O)Cc2ccc(OC3(C(=O)O)CCCC3)cc2)c1 | 67.7 mmHg | 74.7 mmHg | – | 42.3 | 28.9 mmHg | 5.1 | 2.4 | 1.7
Cc1cc(C)cc(NC(=O)Cc2ccc(OC3(C(=O)N[C@@H](C(=O)O)C(C)C)CCCC3)cc2)c1 | 56.6 mmHg | 57.3 mmHg | 13.9 mmHg | 30.2 | 26.7 mmHg | 2.8 | 2.6 | 1.9
Cc1cc(C)cc(NC(=O)Cc2ccc(OC3(C(=O)N[C@H](CO)C(=O)O)CCCC3)cc2)c1 | 31.1 mmHg | 34 mmHg | 11.2 mmHg | 5.4 | 27.1 mmHg | 2.3 | 2.6 | 2.1
Cc1cc(C)cc(NC(=O)Cc2ccc(OC3(C(=O)NCC(=O)O)CCCC3)cc2)c1 | 50 mmHg | 52.6 mmHg | 12 mmHg | 25.1 | 26.2 mmHg | 2.4 | 2.6 | 2.1
Cc1cc(C)cc(NC(=O)Cc2ccc(OC3(C(=O)N[C@H](CC(C)C)C(=O)O)CCCC3)cc2)c1 | 41.9 mmHg | 42.6 mmHg | 9.4 mmHg | 15.2 | 27.1 mmHg | 1.9 | 2.6 | 2.3
Cc1cc(C)cc(NC(=O)Cc2ccc(OC3(C(=O)N[C@@H](CC(C)C)C(=O)O)CCCC3)cc2)c1 | 70.6 mmHg | 71.3 mmHg | 21.3 mmHg | 41.5 | 29.4 mmHg | 4.3 | 2.7 | 1.8
Cc1cc(C)cc(NC(=O)Cc2ccc(OC(C)(C)C(=O)O)cc2)c1 | 80 mmHg | 82.6 mmHg | – | 51.5 | 29.8 mmHg | 4.7 | 2.3 | 1.5
Cc1cc(C)cc(NC(=O)Cc2ccc(OC3(C(=O)N[C@H](C(=O)O)C(C)C)CCCC3)cc2)c1 | 53.9 mmHg | 54.8 mmHg | 13 mmHg | 28.6 | 25.7 mmHg | 2.6 | 2.7 | 2
Cc1cc(C)cc(NC(=O)Cc2ccc(OC3(C(=O)N[C@H](CC(=O)O)C(=O)O)CCCC3)cc2)c1 | 50.2 mmHg | 55.3 mmHg | 16.1 mmHg | 26.6 | 26.2 mmHg | 3.2 | 2.6 | 1.9
Cc1cc(C)cc(NC(=O)Cc2ccc(OC3(C(=O)N[C@@H](CCCCNC(=O)OCc4ccccc4)C(=O)O)CCCC3)cc2)c1 | 39.5 mmHg | 45 mmHg | 29.5 mmHg | 14 | 28.3 mmHg | 5.9 | 2.4 | 2.1
Cc1cc(C)cc(NC(=O)Cc2ccc(OC3(C(=O)N[C@H](C)C(=O)O)CCCC3)cc2)c1 | 50.3 mmHg | 52.1 mmHg | 13.8 mmHg | 21.9 | 29.4 mmHg | 2.8 | 2.6 | 1.7
Cc1cc(C)cc(NC(=O)Cc2ccc(OC3(C(=O)N[C@@H](C)C(=O)O)CCCC3)cc2)c1 | 42.8 mmHg | 46.2 mmHg | 10.5 mmHg | 17.6 | 26.8 mmHg | 2.1 | 2.7 | 2.1
CSCC[C@H](NC(=O)C1(Oc2ccc(CC(=O)Nc3cc(C)cc(C)c3)cc2)CCCC1)C(=O)O | 50.7 mmHg | 56.8 mmHg | 18.1 mmHg | 26.6 | 27.1 mmHg | 3.6 | 2.6 | 2.3
CSCC[C@@H](NC(=O)C1(Oc2ccc(CC(=O)Nc3cc(C)cc(C)c3)cc2)CCCC1)C(=O)O | 44.8 mmHg | 45.5 mmHg | 9.5 mmHg | 20.6 | 24.5 mmHg | 1.9 | 2.8 | 2.1
